According to ChEMBL document CHEMBL2385003, “Oleuropein protects against dextran sodium sulfate-induced chronic colitis in mice” (J Nat Prod, 2013):
The source made the active and inactive calls. No cut-off for these calls is given here.

Assays:
Mus musculus [1] = experiment: Antiinflammatory activity in C57BL/6 mouse DSS-induced chronic colitis model assessed as decrease in myeloperoxidase activity measured reduction of neutrophil accumulation in colon at 500 mg/kg/day administered through diet for total of 4 weeks for alternative weeks with water measured after 56 days by spectrophotometric analysis relative to DSS-treated mouse; format: functional; design: scale not given: the % may be the effect or the level left
Summary of the method: (§1)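 Female C57BL/6 mice, 6−8 weeks, 18−20 g. Four DSS cycles in drinking water (1% in cycles 1–2, 2% in cycles 3–4; each 7 days DSS, then 7 days water). Diet held 0.25% test substance (about 500 mg/kg/day). Colons taken at day 56 and homogenized in 80 mM phosphate pH 5.4 with 0.5% HTAB. MPO read with TMB/H2O2, 37 °C 3 min, 630 nm. EPO read with o-phenylenediamine/H2O2, 2 min room temperature, 490 nm. NAG read with 4-nitrophenyl N-acetyl-β-D-glucosaminide, 37 °C 5 min, 405 nm. Mean ± SEM, n = 7.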

Mus musculus [2] = experiment: Antiinflammatory activity in C57BL/6 mouse DSS-induced chronic colitis model assessed as prevention of body weight loss at 500 mg/kg/day administered through diet for total of 4 weeks for alternative weeks with water measured after 56 days; format: functional, organism-based
Mus musculus [3] = experiment: Antiinflammatory activity in C57BL/6 mouse DSS-induced chronic colitis model assessed as reduction of edema at 500 mg/kg/day administered through diet for total of 4 weeks for alternative weeks with water measured after 56 days by hematoxylin-eosin staining; format: functional, organism-based
Mus musculus [4] = experiment: Antiinflammatory activity in C57BL/6 mouse DSS-induced chronic colitis model assessed as inhibition of IL-6 production in colon at 500 mg/kg/day administered through diet for total of 4 weeks for alternative weeks with water measured after 56 days by ELISA relative to DSS-treated mouse; format: functional; conditions: C57BL/6, Colon
Summary of the method: (§2)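 Mice were female C57BL/6 on the chronic DSS schedule: 1% DSS in cycles 1–2, 2% in cycles 3–4, each cycle 7 days DSS then 7 days water. Diet carried 0.25% test substance for 56 days. Colon powder was suspended 20% w/v in PBS/0.1% NP-40, sonicated and spun at 20000g. IL-6, IL-1β and IL-10 were measured in supernatants by ELISA as pg/mL per mg protein. Mean ± SEM, n = 7.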

IEC-18 [5] = experiment: Inhibition of LPS-induced p38 MAPK phosphorylation in rat IEC-18 cells at 100 uM incubated for 1 hr prior to LPS challenge measured after 30 mins by Western blot analysis; format: cell-based
Summary of the method: (§3)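 IEC-18 cells were seeded at 2.5 × 10^5 cells/mL in DMEM with 5% FBS; after 24 h the medium was switched to 0.5% FBS. Cells were pretreated 1 h with test substance at 100 μM (SB 203580 10 μM as reference), then given LPS 1 μg/mL. Phospho-p38 was read at 30 min and COX-2 at 24 h by Western blot (25 μg protein, 1:1000 antibodies, β-actin normalized). n = 6.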

Mus musculus [6] = experiment: Antiinflammatory activity in C57BL/6 mouse DSS-induced chronic colitis model assessed as reduction of rectal bleeding at 500 mg/kg/day administered through diet for total of 4 weeks for alternative weeks with water measured after 56 days; format: functional, organism-based
Summary of the method: (§4)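 Mice and schedule as in the chronic DSS model: four 7-day DSS cycles (1%, 1%, 2%, 2%), each followed by 7 days water, with a diet containing 0.25% test substance. At day 56, stool consistency (normal, loose, diarrhea) and gross rectal bleeding (visible fecal blood, anal examination) were scored within the DAI. n = 10.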

Mus musculus [7] = experiment: Antiinflammatory activity in C57BL/6 mouse DSS-induced chronic colitis model assessed as reduction of mucosal injury at 500 mg/kg/day administered through diet for total of 4 weeks for alternative weeks with water measured after 56 days by hematoxylin-eosin staining; format: functional, organism-based
Mus musculus [8] = experiment: Antiinflammatory activity in C57BL/6 mouse DSS-induced chronic colitis model assessed as reduction of colon weight to length ratio at 500 mg/kg/day administered through diet for total of 4 weeks for alternative weeks with water measured after 56 days; format: functional, organism-based
Summary of the method: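 Female C57BL/6 mice received four DSS cycles: 7 days DSS in drinking water (1%, then 2% in cycles 3–4) followed by 7 days water. Diet contained 0.25% test substance, about 500 mg/kg/day. At day 56, colons were removed, rinsed in cold PBS, blotted, weighed and measured to give weight/length (mg/cm). n = 10.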

Mus musculus [9] = experiment: Antiinflammatory activity in C57BL/6 mouse DSS-induced chronic colitis model assessed as effect on NFkappaB pathway in colon at 500 mg/kg/day administered through diet for total of 4 weeks for alternative weeks with water measured after 56 days by Western blot analysis; format: functional, organism-based
Mus musculus [10] = experiment: Antiinflammatory activity in C57BL/6 mouse DSS-induced chronic colitis model assessed as inhibition of IL-1beta production in colon at 500 mg/kg/day administered through diet for total of 4 weeks for alternative weeks with water measured after 56 days by ELISA relative to DSS-treated mouse; format: functional; conditions: C57BL/6, Colon; summary of the method: as §2
[11] = Antiproliferative activity against rat IEC-18 cells at 10 to 100 uM after 24 hrs by MTT assay; format: cell-based; conditions: iec-18, 24 h
Summary of the method: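 IEC-18 rat epithelial cells (passages 18–22) were seeded at 2.5 × 10^5 cells/mL in DMEM (4.5 g/L glucose, 5% FBS). After 24 h the medium was switched to 0.5% FBS and test substance was added at 10 and 100 μM, with dexamethasone 10 μM as reference. Proliferation was read by MTT at 24 h. n = 10.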

IEC-18 [12] = experiment: Inhibition of p38 MAPK-induced COX-2 expression in rat IEC-18 cells at 100 uM incubated for 1 hr prior to LPS challenge measured after 24 hrs by Western blot analysis; format: cell-based; summary of the method: as §3
Mus musculus [13] = experiment: Antiinflammatory activity in C57BL/6 mouse DSS-induced chronic colitis model assessed as decrease in severity of progressive chronic injury at 500 mg/kg/day administered through diet for total of 4 weeks for alternative weeks with water measured after 56 days; format: functional, organism-based
Mus musculus [14] = experiment: Antiinflammatory activity in C57BL/6 mouse DSS-induced chronic colitis model assessed as downregulation of iNOS expression in colon at 500 mg/kg/day administered through diet for total of 4 weeks for alternative weeks with water measured after 56 days by Western blot analysis relative to DSS-treated mouse; format: functional
Mus musculus [15] = experiment: Antiinflammatory activity in C57BL/6 mouse DSS-induced chronic colitis model assessed as up regulation of annexin A1 mRNA expression in colon at 500 mg/kg/day administered through diet for total of 4 weeks for alternative weeks with water measured after 56 days by RT-PCR analysis relative to DSS-treated control; format: functional
Summary of the method: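 Female C57BL/6 mice (6−8 weeks, 18−20 g) got four cycles of 7 days DSS in drinking water (1% cycles 1–2, 2% cycles 3–4) then 7 days water, with diet at 0.25% test agent throughout. Colons were taken at day 56. cDNA from 500 ng RNA was amplified with annexin A1 primers (25 cycles: 94/60/72 °C, 1 min each) and run on 2% agarose gel.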

[16] = Wound healing activity in rat IEC-18 cells assessed as induction of wound closure at 100 uM after 24 hrs relative to dexamethasone; format: functional
Summary of the method: (§5)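 Confluent IEC-18 cells (from 2.5 × 10^5 cells/mL seeding) were moved to 0.5% FBS DMEM and scraped. They were then treated with test substance at 10 and 100 μM, or dexamethasone 10 μM. Migration was counted blind as cells crossing the wound border in a defined area from 0 to 24 h, using photomicrographs at 200×. n = 10.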

Mus musculus [17] = experiment: Antiinflammatory activity in C57BL/6 mouse DSS-induced chronic colitis model assessed as downregulation of p38 MAPK phosphorylation in colon at 500 mg/kg/day administered through diet for 4 weeks measured after 56 days by Western blot analysis relative to DSS-treated mouse; format: functional
Mus musculus [18] = experiment: Antiinflammatory activity in C57BL/6 mouse DSS-induced chronic colitis model assessed as decrease in eosinophil peroxidase activity measured reduction of eosinophil accumulation in colon at 500 mg/kg/day administered through diet for total of 4 weeks for alternative weeks with water measured after 56 days by spectrophotometric analysis relative to DSS-treated mouse; format: functional; design: scale not given: the % may be the effect or the level left; summary of the method: as §1
Mus musculus [19] = experiment: Toxicity in C57BL/6 mouse assessed as effect on viability at 500 mg/kg/day administered through diet for total of 4 weeks for alternative weeks with water measured after 56 days; format: organism-based; conditions: in vivo, 1344 h
Mus musculus [20] = experiment: Antiinflammatory activity in C57BL/6 mouse DSS-induced chronic colitis model assessed as decrease in N-acetylglucosaminidase activity measured reduction of macrophage accumulation in colon at 500 mg/kg/day administered through diet for total of 4 weeks for alternative weeks with water measured after 56 days by spectrophotometric analysis relative to DSS-treated mouse; format: functional; design: scale not given: the % may be the effect or the level left; summary of the method: as §1
Mus musculus [21] = experiment: Antiinflammatory activity in C57BL/6 mouse DSS-induced chronic colitis model assessed as reduction of stool consistency at 500 mg/kg/day administered through diet for total of 4 weeks for alternative weeks with water measured after 56 days; format: functional, organism-based; summary of the method: as §4
Mus musculus [22] = experiment: Antiinflammatory activity in C57BL/6 mouse DSS-induced chronic colitis model assessed as downregulation of COX-2 expression in colon at 500 mg/kg/day administered through diet for total of 4 weeks for alternative weeks with water measured after 56 days by Western blot analysis relative to DSS-treated mouse; format: functional
Mus musculus [23] = experiment: Antiinflammatory activity in C57BL/6 mouse DSS-induced chronic colitis model assessed as leukocyte infiltration into mucosal tissue at 500 mg/kg/day administered through diet for total of 4 weeks for alternative weeks with water measured after 56 days by hematoxylin-eosin staining; format: functional, organism-based
Mus musculus [24] = experiment: Antiinflammatory activity in C57BL/6 mouse DSS-induced chronic colitis model assessed as induction of IL-10 production in colon at 500 mg/kg/day administered through diet for total of 4 weeks for alternative weeks with water measured after 56 days by ELISA relative to DSS-treated mouse; format: functional; conditions: C57BL/6, Colon; summary of the method: as §2
[25] = Wound healing activity in rat IEC-18 cells assessed as induction of wound closure at 10 uM after 24 hrs relative to dexamethasone; format: functional; summary of the method: as §5
[26] = Antiproliferative activity against rat IEC-18 cells at 10 uM after 24 hrs by MTT assay; format: cell-based; conditions: iec-18, 24 h
[27] = Wound healing activity in rat IEC-18 cells assessed as reduction of cell migration at 10 uM after 24 hrs relative to control; format: functional; design: scale not given: the % may be the effect or the level left; summary of the method: as §5
IEC-18 [28] = experiment: Inhibition of LPS-induced p38 MAPK phosphorylation in rat IEC-18 cells at 10 uM incubated for 1 hr prior to LPS challenge measured after 30 mins by Western blot analysis; format: cell-based
Summary of the method: (§6)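 IEC-18 rat intestinal epithelial cells were seeded at 2.5 × 10^5 cells/mL in DMEM (4.5 g/L glucose, 5% FBS) at 37 °C and 5% CO2. After 24 h the medium was switched to 0.5% FBS. Cells were pretreated with compound for 1 h, then stimulated with LPS 1 μg/mL: 30 min for phospho-p38 and 24 h for COX-2. Cytosolic protein (25 μg) was run on Western blots. Each result is the mean of at least three independent experiments.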

IEC-18 [29] = experiment: Inhibition of p38 MAPK-induced COX-2 expression in rat IEC-18 cells at 10 uM incubated for 1 hr prior to LPS challenge measured after 24 hrs by Western blot analysis; format: cell-based; summary of the method: as §6

C/C=C1/[C@H](O[C@@H]2O[C@H](CO)[C@@H](O)[C@H](O)[C@H]2O)OC=C(C(=O)OC)[C@H]1CC(=O)OCCc1ccc(O)c(O)c1 [OLEUROPEIN]
Activity (Mus musculus [1]): 36%
Activity (Mus musculus [2]): Active
Activity (Mus musculus [3]): Active
inhibition in vivo at 500 mg/kg/day (Mus musculus [4]): 37%
inhibition (IEC-18 [5]): Active
Activity (Mus musculus [6]): Active
Activity (Mus musculus [7]): Active
Activity (Mus musculus [8]): Active
Activity (Mus musculus [9]): inactive
inhibition in vivo at 500 mg/kg/day (Mus musculus [10]): 25%
Activity [11]: Non-toxic
inhibition (IEC-18 [12]): 83%
Activity (Mus musculus [13]): Active
Activity (Mus musculus [14]): 58%
fold change (FC) (Mus musculus [15]): 46
Activity [16]: 80%
Activity (Mus musculus [17]): <=65%
Activity (Mus musculus [18]): 46%
Activity (Mus musculus [19]): Non-toxic
Activity (Mus musculus [20]): 42%
Activity (Mus musculus [21]): Active
Activity (Mus musculus [22]): 68%
Activity (Mus musculus [23]): Active
induction in vivo at 500 mg/kg/day (Mus musculus [24]): 34%
Activity [25]: 57%

C[C@@H]1C[C@H]2[C@@H]3CCC4=CC(=O)C=C[C@]4(C)[C@@]3(F)[C@@H](O)C[C@]2(C)[C@@]1(O)C(=O)CO [DEXAMETHASONE]
Activity [26]: Non-toxic
Activity [27]: 20%

C[S+]([O-])c1ccc(-c2nc(-c3ccc(F)cc3)c(-c3ccncc3)[nH]2)cc1 (centres undefined)
inhibition (IEC-18 [28]): Active
inhibition (IEC-18 [29]): 70%
